Data: ChEMBL document CHEMBL1132620, “Piperazine imidazo[1,5-a]quinoxaline ureas as high-affinity GABAA ligands of dual functionality” (J Med Chem, 1999)
Active and inactive are the calls of the source. No cut-off for these calls is given here.

Columns and labels:
[1] = target: T1, GABA-A receptor; anion channel (Rattus norvegicus) (UniProt O09028+P15431+P18506+P18508+P19969+P20236+P23574+P23576+P28471+P28473+P30191+P62813+P63079+P63138+Q91ZM7+Q9ES14); test: Shift in [35S]TBPS binding to GABA-A Benzodiazepine receptor of rat brain membrane
[2] = target: T2, GABA-A receptor; alpha-1/beta-2/gamma-2 (Homo sapiens) (UniProt P14867+P47870+P18507); test: (§1) In vitro GABA-mediated chloride current in A293 cells expressing GABA-A benzodiazepine receptor alpha-1-beta-2-gamma-2 subunits at 5 uM; format: functional, cell-based; settings: HEK293
[3] = target: T2, GABA-A receptor; alpha-1/beta-2/gamma-2 (Homo sapiens); test: as §1; format: functional, cell-based; settings: HEK293; remark: listed apart in the source
[4] = target: GABA-A receptor; anion channel; test: (§2) Displacement of [3H]flunitrazepam from GABA-A benzodiazepine receptor of rat cortical membranes; format: cell membranes, Membrane
Method in brief: (§3)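 Rat membranes incubated 60 min at 4 °C with [3H]flunitrazepam, 50 µg membrane protein and graded test drug in 200 µL containing NaCl, 10 mM Hepes/Tris pH 7.4 and 1 mM MgCl2; bound ligand separated by rapid filtration on GF/B; mean affinity, SE ≤10% of mean.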

Rattus norvegicus = test: In vivo efficacy evaluated for ability to antagonize metrazole induced clonic convulsions in rat after ip injection; format: functional
Mus musculus [5] = test: In vivo efficacy is evaluated by percent control of cerebellar GMP levels in (drug+stress) treated mice/mice under stress; format: functional; set-up: concentration or dose not given beside the values
Method in brief: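 Male CF-1 mice given drug orally in vehicle 122 before electric footshock stress, controls given vehicle (1 mL/100 g); killed 30 min after treatment; cerebellum homogenized in 1% perchloric acid, iced 30 min, boiled 5 min, spun 17000g 20 min; supernatant cGMP by radioimmunoassay, expressed as % of stress control.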

[6] = target: T1, GABA-A receptor; anion channel (Rattus norvegicus); test: as §2; format: cell membranes; set-up: concentration or dose not given beside the values; settings: Membrane, concentration not given here; method in brief: as §3
Mus musculus [7] = species: Mus musculus; test: Ability to antagonize the muscle relaxation effect in mice caused by a benzodiazepine full agonist, triazolam.; format: functional
Method in brief: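 Muscle relaxation induced by triazolam; test compound and triazolam given separately, traction scored 30 min after dosing; ED50 for blocking the relaxant effect.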

Mus musculus [8] = test: In vivo acute electroshock physical dependence activity in mice; Not active.; format: functional, organism-based

CC(C)(C)OC(=O)c1ncn2c1CN(C(=O)N1CC3CCC(C1)N3)c1cc(Cl)ccc1-2
Shift [1]: 0.2 | Change in Cl- current [2]: 0.73 | Change in Cl- current [3]: 0.2 | Ki [4]: 5.45 nM | ED50 (Rattus norvegicus): > 50 mg/kg

CN(C)C(=O)N1Cc2c(C(=O)OC(C)(C)C)ncn2-c2ccccc21
Shift [1]: 0.15 | Change in Cl- current [3]: 0.09 | Ki [4]: 5.25 nM | ED50 (Rattus norvegicus): > 50 mg/kg

Cc1ccc2c(c1)N(C(=O)N1C[C@@H](C)N[C@H](C)C1)Cc1c(C(=O)OC(C)(C)C)ncn1-2
Shift [1]: 0.1 | Change in Cl- current [2]: 0.7 | Change in Cl- current [3]: 0.05 | Control (Mus musculus [5]): 49% | Ki [4]: 5.17 nM | inhibition [6]: 22% | ED50 (Rattus norvegicus): 6.3 mg/kg

Cc1cccc2c1N(C(=O)N1C[C@@H](C)N[C@@H](C)C1)Cc1c(C(=O)OC(C)(C)C)ncn1-2
Shift [1]: 0.54 | Change in Cl- current [3]: 0.22 | Ki [4]: 250 nM | ED50 (Rattus norvegicus): > 50 mg/kg

CC1CN(C)CC(C)N1C(=O)N1Cc2c(C(=O)OC(C)(C)C)ncn2-c2ccc(F)cc21 (stereo not drawn)
Shift [1]: 0.63 | Change in Cl- current [3]: 0.75 | Control (Mus musculus [5]): 82% | Ki [4]: 13.3 nM | ED50 (Mus musculus [7]): > 30 mg/kg | inhibition [6]: 68% | ED50 (Rattus norvegicus): 8.8 mg/kg

C[C@@H]1CN(C(=O)N2Cc3c(C(=O)OC(C)(C)C)ncn3-c3ccc(F)cc32)C[C@H](C)N1C
Shift [1]: 0.44 | Change in Cl- current [2]: 1 | Change in Cl- current [3]: -0.1 | Control (Mus musculus [5]): 77% | Ki [4]: 2.69 nM | ED50 (Mus musculus [7]): 21.8 mg/kg | inhibition [6]: 29% | ED50 (Rattus norvegicus): 35.3 mg/kg

C[C@@H]1CN(C(=O)N2Cc3c(C(=O)OC(C)(C)C)ncn3-c3ccc(Cl)cc32)C[C@@H](C)N1
Shift [1]: 0.56 | Change in Cl- current [2]: 0.5 | Change in Cl- current [3]: 0.05 | Ki [4]: 5.13 nM | ED50 (Mus musculus [7]): > 30 mg/kg | inhibition [6]: 62% | ED50 (Rattus norvegicus): 1.3 mg/kg

Cc1ccc2c(c1)N(C(=O)N1CCNCC1)Cc1c(C(=O)OC(C)(C)C)ncn1-2
Shift [1]: 0.3 | Change in Cl- current [2]: 0.55 | Change in Cl- current [3]: 0.4 | Ki [4]: 14.7 nM | ED50 (Mus musculus [7]): > 30 mg/kg | ED50 (Rattus norvegicus): 21 mg/kg

CC1CNCC(C)N1C(=O)N1Cc2c(C(=O)OC(C)(C)C)ncn2-c2ccc(F)cc21 (stereo not drawn)
Shift [1]: 0.02 | Change in Cl- current [2]: 0.72 | Change in Cl- current [3]: 0 | Control (Mus musculus [5]): 100% | Ki [4]: 3.45 nM | ED50 (Mus musculus [7]): > 30 mg/kg | inhibition [6]: 69% | ED50 (Rattus norvegicus): 10.5 mg/kg

C[C@@H]1CN(C(=O)N2Cc3c(C(=O)OC(C)(C)C)ncn3-c3ccccc32)C[C@H](C)N1
Shift [1]: -0.018 | Change in Cl- current [2]: 0.5 | Change in Cl- current [3]: 0 | Control (Mus musculus [5]): 94% | Ki [4]: 3.04 nM | ED50 (Mus musculus [7]): > 30 mg/kg | inhibition [6]: 82% | ED50 (Rattus norvegicus): > 50 mg/kg

C[C@@H]1CN(C(=O)N2Cc3c(C(=O)OC(C)(C)C)ncn3-c3ccc(C(F)(F)F)cc32)C[C@@H](C)N1
Shift [1]: 0.68 | Change in Cl- current [2]: 0.7 | Change in Cl- current [3]: 0.8 | Control (Mus musculus [5]): 92% | Ki [4]: 37.1 nM | ED50 (Mus musculus [7]): > 30 mg/kg | inhibition [6]: 24% | ED50 (Rattus norvegicus): 4.4 mg/kg

C[C@@H]1CN(C(=O)N2Cc3c(C(=O)OC(C)(C)C)ncn3-c3ccc(Cl)cc32)C[C@H](C)N1S(C)(=O)=O.ClCCl
Acute electroshock activity (Mus musculus [8]): inactive | Shift [1]: 0.76 | Change in Cl- current [3]: 0.9 | Ki [4]: 4.18 nM | ED50 (Mus musculus [7]): > 30 mg/kg | inhibition [6]: 8% | ED50 (Rattus norvegicus): > 50 mg/kg

CC1CN(C(=O)N2Cc3c(C(=O)OC(C)(C)C)ncn3-c3ccc(Cl)cc32)CC(C)N1 (stereo not drawn)
Shift [1]: 0.41 | Change in Cl- current [2]: 0.6 | Change in Cl- current [3]: 0.8 | Ki [4]: 2.35 nM | ED50 (Mus musculus [7]): 17.3 mg/kg | inhibition [6]: 63% | ED50 (Rattus norvegicus): 10.5 mg/kg

C[C@@H]1NCCN(C(=O)N2Cc3c(C(=O)OC(C)(C)C)ncn3-c3ccc(Cl)cc32)[C@H]1C
Shift [1]: 0.07 | Change in Cl- current [2]: 0.68 | Change in Cl- current [3]: 0.48 | Ki [4]: 4.03 nM | ED50 (Mus musculus [7]): 35 mg/kg | inhibition [6]: 55% | ED50 (Rattus norvegicus): 17.7 mg/kg

Cc1cccc2c1N(C(=O)N1C[C@@H](C)N(C)[C@@H](C)C1)Cc1c(C(=O)OC(C)(C)C)ncn1-2
Shift [1]: 0.48 | Change in Cl- current [3]: 0.33 | Ki [4]: 470 nM | ED50 (Rattus norvegicus): > 50 mg/kg

CC(C)(C)OC(=O)c1ncn2c1CN(C(=O)N1CC3CC1CN3)c1cc(Cl)ccc1-2 (stereo not drawn)
Acute electroshock activity (Mus musculus [8]): inactive | Shift [1]: 0.33 | Change in Cl- current [2]: 0.3 | Change in Cl- current [3]: 0.5 | Ki [4]: 30.1 nM | inhibition [6]: 4% | ED50 (Rattus norvegicus): > 50 mg/kg

C[C@@H]1CN(C(=O)N2Cc3c(C(=O)OC(C)(C)C)ncn3-c3ccc(Cl)cc32)CCN1
Shift [1]: 0.01 | Change in Cl- current [2]: 0.6 | Change in Cl- current [3]: 0 | Control (Mus musculus [5]): 57% | Ki [4]: 5.96 nM | ED50 (Mus musculus [7]): 27.5 mg/kg | inhibition [6]: 75% | ED50 (Rattus norvegicus): 3.7 mg/kg

CC(C)(C)OC(=O)c1ncn2c1CN(C(=O)N1CCNCC1)c1ccccc1-2.Cl
Shift [1]: 0.04 | Change in Cl- current [2]: 0.35 | Ki [4]: 4.11 nM | ED50 (Rattus norvegicus): > 50 mg/kg

C[C@@H]1CN(C(=O)N2Cc3c(C(=O)OC(C)(C)C)ncn3-c3ccc(C(F)(F)F)cc32)CCN1
Shift [1]: 0.6 | Change in Cl- current [2]: 1 | Change in Cl- current [3]: 1 | Control (Mus musculus [5]): 88% | Ki [4]: 23.2 nM | ED50 (Mus musculus [7]): > 30 mg/kg | inhibition [6]: 30% | ED50 (Rattus norvegicus): 8.9 mg/kg

C[C@@H]1CN(C(=O)N2Cc3c(C(=O)OC(C)(C)C)ncn3-c3ccc(F)cc32)C[C@H](C)N1
Shift [1]: -0.14 | Change in Cl- current [2]: 0.5 | Change in Cl- current [3]: 0 | Control (Mus musculus [5]): 74% | Ki [4]: 1.04 nM | ED50 (Mus musculus [7]): > 30 mg/kg | inhibition [6]: 95% | ED50 (Rattus norvegicus): 35.3 mg/kg

C[C@@H]1CN(C(=O)N2Cc3c(C(=O)OC(C)(C)C)ncn3-c3cccc(Cl)c32)C[C@H](C)N1
Shift [1]: 0.05 | Change in Cl- current [3]: 0.29 | Control (Mus musculus [5]): 95% | Ki [4]: 28.2 nM | ED50 (Mus musculus [7]): > 30 mg/kg | inhibition [6]: 44% | ED50 (Rattus norvegicus): > 50 mg/kg

C[C@@H]1CN(C(=O)N2Cc3c(C(=O)OC(C)(C)C)ncn3-c3ccccc32)C[C@H](C)N1C
Shift [1]: -0.82 | Change in Cl- current [2]: 0.5 | Change in Cl- current [3]: -0.1 | Ki [4]: 6.67 nM | ED50 (Rattus norvegicus): > 50 mg/kg

Cc1ccc2c(c1)N(C(=O)N1CCN[C@H](C)C1)Cc1c(C(=O)OC(C)(C)C)ncn1-2
Shift [1]: 0.19 | Change in Cl- current [2]: 0.8 | Change in Cl- current [3]: 0.1 | Control (Mus musculus [5]): 59% | Ki [4]: 5.47 nM | ED50 (Mus musculus [7]): 17.3 mg/kg | inhibition [6]: 51% | ED50 (Rattus norvegicus): 2.7 mg/kg

CC(C)(C)OC(=O)c1ncn2c1CN(C(=O)N1CCNCC1)c1cc(Cl)ccc1-2
Shift [1]: -0.02 | Change in Cl- current [2]: 0.4 | Change in Cl- current [3]: 0 | Ki [4]: 3.99 nM | ED50 (Rattus norvegicus): > 50 mg/kg

CN1C2CCC1CN(C(=O)N1Cc3c(C(=O)OC(C)(C)C)ncn3-c3ccc(Cl)cc31)C2
Shift [1]: 0.68 | Change in Cl- current [2]: 2.1 | Change in Cl- current [3]: 2 | Ki [4]: 9.15 nM | ED50 (Mus musculus [7]): > 30 mg/kg | inhibition [6]: 26% | ED50 (Rattus norvegicus): 29.7 mg/kg

CC1CN(C(=O)N2Cc3c(C(=O)OC(C)(C)C)ncn3-c3ccc(Cl)cc32)C(C)CN1.O=C(O)CC(=O)O (stereo not drawn)
Shift [1]: 0.41 | Change in Cl- current [2]: 0.3 | Change in Cl- current [3]: -0.05 | Ki [4]: 7.8 nM | ED50 (Mus musculus [7]): > 30 mg/kg | inhibition [6]: 71% | ED50 (Rattus norvegicus): 17.6 mg/kg

CN1CC2CC1CN2C(=O)N1Cc2c(C(=O)OC(C)(C)C)ncn2-c2ccc(Cl)cc21 (stereo not drawn)
Shift [1]: 0.68 | Change in Cl- current [2]: 1.6 | Change in Cl- current [3]: 1 | Ki [4]: 4.89 nM | ED50 (Mus musculus [7]): > 30 mg/kg | inhibition [6]: 11% | ED50 (Rattus norvegicus): 7.4 mg/kg
